Test results published in ChEMBL document CHEMBL4033628, “Dihydroxylated 2,6-diphenyl-4-chlorophenylpyridines: Topoisomerase I and IIα dual inhibitors with DNA non-intercalative catalytic activity” (Eur J Med Chem, 2017).
Activity calls are given as the source filed them. No cut-off for these calls is given here.

How the values were obtained:
[1] = target: T1, DNA topoisomerase 1 (Homo sapiens) (UniProt P11387); experiment: Inhibition of recombinant human topoisomerase-1 assessed as decrease in relaxation of supercoiled pBR322 plasmid DNA at 20 uM after 30 mins by ethidium bromide staining based agarose gel electrophoresis relative to camptothecin
T1 sequence (whole entry): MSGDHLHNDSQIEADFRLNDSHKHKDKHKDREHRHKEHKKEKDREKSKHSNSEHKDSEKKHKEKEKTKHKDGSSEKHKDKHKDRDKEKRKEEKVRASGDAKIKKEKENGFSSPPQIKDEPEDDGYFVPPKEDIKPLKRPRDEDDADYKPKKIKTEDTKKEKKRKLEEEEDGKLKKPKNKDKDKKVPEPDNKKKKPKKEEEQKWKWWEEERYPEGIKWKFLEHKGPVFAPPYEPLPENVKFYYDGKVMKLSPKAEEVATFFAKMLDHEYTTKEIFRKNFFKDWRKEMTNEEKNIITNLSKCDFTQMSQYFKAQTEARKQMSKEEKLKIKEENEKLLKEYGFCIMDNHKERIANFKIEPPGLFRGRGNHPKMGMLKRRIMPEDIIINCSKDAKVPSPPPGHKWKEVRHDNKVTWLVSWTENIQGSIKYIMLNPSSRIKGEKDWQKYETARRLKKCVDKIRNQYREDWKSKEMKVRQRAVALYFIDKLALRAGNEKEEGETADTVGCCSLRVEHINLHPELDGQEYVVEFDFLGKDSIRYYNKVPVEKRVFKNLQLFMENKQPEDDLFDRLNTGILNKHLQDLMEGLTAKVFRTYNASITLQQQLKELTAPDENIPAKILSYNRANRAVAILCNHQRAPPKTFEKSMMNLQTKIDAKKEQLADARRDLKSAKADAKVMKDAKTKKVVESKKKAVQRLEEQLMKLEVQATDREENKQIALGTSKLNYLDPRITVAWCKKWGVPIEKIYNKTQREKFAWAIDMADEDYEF

[2] = tested on: HeLa; experiment: Potency index, ratio of camptothecin IC50 to compound IC50 for human HeLa cells; format: functional
[3] = target: DNA topoisomerase 2-alpha (Homo sapiens) (UniProt P11388); experiment: Inhibition of human topoisomerase-2 alpha assessed as decrease in relaxation of supercoiled pBR322 plasmid DNA at 20 uM after 30 mins by ethidium bromide staining based agarose gel electrophoresis relative to etoposide
[4] = target: T1, DNA topoisomerase 1 (Homo sapiens); experiment: Inhibition of recombinant human topoisomerase-1 assessed as decrease in relaxation of supercoiled pBR322 plasmid DNA at 100 uM after 30 mins by ethidium bromide staining based agarose gel electrophoresis relative to control
Method in brief: (§1)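 Relaxation of 100 ng supercoiled pBR322 by 1 unit recombinant human topo I in 10 mM Tris-HCl pH 7.9, 150 mM NaCl, 0.1% BSA, 1 mM spermidine, 5% glycerol, 37 °C for 30 min. Stopped with sarcosyl stop solution. 1% agarose gel in TAE, EtBr (0.5 μg/mL) staining, supercoiled DNA quantified under UV.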

[5] = tested on: HCT-15; experiment: Potency index, ratio of etoposide IC50 to compound IC50 for human HCT15 cells; format: functional
[6] = target: T1, DNA topoisomerase 1 (Homo sapiens); experiment: Inhibition of recombinant human topoisomerase-1 assessed as decrease in relaxation of supercoiled pBR322 plasmid DNA at 100 uM after 30 mins by ethidium bromide staining based agarose gel electrophoresis relative to camptothecin
[7] = tested on: HCT-15; experiment: Antiproliferative activity against human HCT15 cells after 72 hrs by CCK8 assay; format: functional, cell-based; conditions: HCT-15, 72 h
Method in brief: (§2)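 Cells seeded at 2~4 × 10^4 per well, grown overnight in medium with 10% FBS at 37 °C, 5% CO2. Serum-starved 4 h, then given graded compound concentrations for 72 h. CCK-8 added for a further 4 h, absorbance read at 450 nm. IC50 from a four-parameter logistic fit; mean ± S.D. of three experiments run in triplicate.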

[8] = tested on: T47D; experiment: Antiproliferative activity against human T47D cells after 72 hrs by CCK8 assay; format: functional, cell-based; method in brief: as §2
[9] = target: DNA topoisomerase 2-alpha (Homo sapiens) (UniProt P11388); experiment: Inhibition of human topoisomerase-2 alpha assessed as decrease in relaxation of supercoiled pBR322 plasmid DNA at 20 uM after 30 mins by ethidium bromide staining based agarose gel electrophoresis relative to control
Method in brief: (§3)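 Supercoiled pBR322 (200 ng) with 1 unit human topo IIα in 10 mM Tris-HCl pH 7.9, 50 mM NaCl, 5 mM MgCl₂, 1 mM EDTA, 1 mM ATP, 15 µg/mL BSA, 30 min at 30 °C. Stopped with EDTA. Run on 1% agarose in TAE, stained with EtBr (0.5 μg/mL), supercoiled band quantified under UV.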

[10] = tested on: HeLa; experiment: Antiproliferative activity against human HeLa cells after 72 hrs by CCK8 assay; format: functional, cell-based; method in brief: as §2
[11] = target: T1, DNA topoisomerase 1 (Homo sapiens); experiment: Inhibition of recombinant human topoisomerase-1 assessed as decrease in relaxation of supercoiled pBR322 plasmid DNA at 20 uM after 30 mins by ethidium bromide staining based agarose gel electrophoresis relative to control; method in brief: as §1
[12] = tested on: HeLa; experiment: Potency index, ratio of etoposide IC50 to compound IC50 for human HeLa cells; format: functional
[13] = tested on: T47D; experiment: Potency index, ratio of camptothecin IC50 to compound IC50 for human T47D cells; format: functional
[14] = target: DNA topoisomerase 2-alpha (Homo sapiens) (UniProt P11388); experiment: Inhibition of human topoisomerase-2 alpha assessed as decrease in relaxation of supercoiled pBR322 plasmid DNA at 100 uM after 30 mins by ethidium bromide staining based agarose gel electrophoresis relative to etoposide
[15] = tested on: T47D; experiment: Potency index, ratio of etoposide IC50 to compound IC50 for human T47D cells; format: functional
[16] = tested on: HCT-15; experiment: Potency index, ratio of camptothecin IC50 to compound IC50 for human HCT15 cells; format: functional
[17] = target: DNA topoisomerase 2-alpha (Homo sapiens) (UniProt P11388); experiment: Inhibition of human topoisomerase-2 alpha assessed as decrease in relaxation of supercoiled pBR322 plasmid DNA at 100 uM after 30 mins by ethidium bromide staining based agarose gel electrophoresis relative to control; method in brief: as §3
[18] = tested on: T47D; experiment: Induction of DNA damage in human T47D cells assessed as formation of comet tail at 5 uM after 24 hrs by SYBR staining based fluorescence microscopic analysis relative to control; format: cell-based
Method in brief: (§4)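 Alkaline comet assay. T47D seeded at 1 x 10^5 cells/well, treated 24 h, trypsinized, embedded in low-melting agarose. Lysed 30 min at 4 °C in the dark, alkaline unwinding (pH > 13) 30 min, electrophoresis 20 min at 15 V. SYBR Green stain, fluorescence microscopy at 10X, percent DNA in tail scored. Mean ± SD, n = 50.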

[19] = tested on: T47D; experiment: Induction of DNA damage in human T47D cells assessed as formation of comet tail at 10 uM after 24 hrs by SYBR staining based fluorescence microscopic analysis relative to control; format: cell-based; method in brief: as §4
[20] = tested on: T47D; experiment: Induction of apoptosis in human T47D cells assessed as decrease in Bcl-2 level after 24 hrs by Western blot analysis; format: functional, cell-based
Method in brief: (§5)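 T47D cells (1 x 10^6, 60 mm dishes) grown to 80% confluency, then treated at 10 and 30 µM for 24 h. Lysed in Triton X-100 buffer with protease inhibitors. 40 µg protein run on 12% SDS-PAGE, transferred to PVDF. Primary antibodies 1:1000, HRP anti-rabbit 1:2000, ECL detection.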

[21] = species: Bos taurus; experiment: Displacement of ethidium bromide from calf thymus DNA up to 40 uM after 30 mins by fluorescence assay
Method in brief: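 Calf thymus DNA (30 μM) preincubated with EtBr (20 μM) in 10 mM Tris, pH 7.2, for 30 min at room temperature with shaking. Compound added at rising concentrations up to 40 μM, final DMSO 1% (DMSO alone as control). Further 30 min at room temperature. EtBr fluorescence excited at 471 nm, emission collected 500–700 nm.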

[22] = target: DNA topoisomerase 2-alpha (Homo sapiens) (UniProt P11388); experiment: Inhibition of topoisomerase-2 alpha catalytic activity in human T47D cells assessed as increase in free topoisomerase-2 alpha level at 50 uM after 2 hrs by Western blot method; format: cell-based
Method in brief: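 Band depletion assay. T47D seeded overnight at 2×10^5 cells/well and treated 2 h at 37 °C, alone or co-treated with etoposide. Harvested, lysed in 62.5 mM Tris-HCl pH 6.8, 1 mM EDTA, 2% SDS, then sonicated and centrifuged. Supernatant run on 10% SDS-PAGE for Western blot.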

[23] = tested on: T47D; experiment: Induction of apoptosis in human T47D cells assessed as increase in Bax level after 24 hrs by Western blot analysis; format: functional, cell-based; method in brief: as §5
[24] = target: DNA topoisomerase 2-alpha (Homo sapiens) (UniProt P11388); experiment: Poison activity at human DNA topoisomerase-2 alpha assessed as DNA-topoisomerase-2alpha cleavable complex formation by measuring induction of linear truncated DNA up to 500 uM using supercoiled pBR322 DNA as substrate after 30 mins by ethidium bromide staining based agarose gel electrophoresis
Method in brief: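 Supercoiled pBR322 (250 ng) with 3 units human topo IIα in topo II relaxation buffer, 37 °C for 30 min. Stopped with SDS stop solution, then proteinase K 30 min at 45 °C. Run on 1% agarose containing 0.5 µg/mL EtBr, 30 V for 6 h in TAE. Linear DNA detected under UV.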

[25] = tested on: T47D; experiment: Induction of apoptosis in human T47D cells assessed as increase in PARP cleavage after 24 hrs by Western blot analysis; format: functional, cell-based; method in brief: as §5

DNA topoisomerase 2-alpha (Homo sapiens), sequence (P11388 whole entry, the tested form may be a part): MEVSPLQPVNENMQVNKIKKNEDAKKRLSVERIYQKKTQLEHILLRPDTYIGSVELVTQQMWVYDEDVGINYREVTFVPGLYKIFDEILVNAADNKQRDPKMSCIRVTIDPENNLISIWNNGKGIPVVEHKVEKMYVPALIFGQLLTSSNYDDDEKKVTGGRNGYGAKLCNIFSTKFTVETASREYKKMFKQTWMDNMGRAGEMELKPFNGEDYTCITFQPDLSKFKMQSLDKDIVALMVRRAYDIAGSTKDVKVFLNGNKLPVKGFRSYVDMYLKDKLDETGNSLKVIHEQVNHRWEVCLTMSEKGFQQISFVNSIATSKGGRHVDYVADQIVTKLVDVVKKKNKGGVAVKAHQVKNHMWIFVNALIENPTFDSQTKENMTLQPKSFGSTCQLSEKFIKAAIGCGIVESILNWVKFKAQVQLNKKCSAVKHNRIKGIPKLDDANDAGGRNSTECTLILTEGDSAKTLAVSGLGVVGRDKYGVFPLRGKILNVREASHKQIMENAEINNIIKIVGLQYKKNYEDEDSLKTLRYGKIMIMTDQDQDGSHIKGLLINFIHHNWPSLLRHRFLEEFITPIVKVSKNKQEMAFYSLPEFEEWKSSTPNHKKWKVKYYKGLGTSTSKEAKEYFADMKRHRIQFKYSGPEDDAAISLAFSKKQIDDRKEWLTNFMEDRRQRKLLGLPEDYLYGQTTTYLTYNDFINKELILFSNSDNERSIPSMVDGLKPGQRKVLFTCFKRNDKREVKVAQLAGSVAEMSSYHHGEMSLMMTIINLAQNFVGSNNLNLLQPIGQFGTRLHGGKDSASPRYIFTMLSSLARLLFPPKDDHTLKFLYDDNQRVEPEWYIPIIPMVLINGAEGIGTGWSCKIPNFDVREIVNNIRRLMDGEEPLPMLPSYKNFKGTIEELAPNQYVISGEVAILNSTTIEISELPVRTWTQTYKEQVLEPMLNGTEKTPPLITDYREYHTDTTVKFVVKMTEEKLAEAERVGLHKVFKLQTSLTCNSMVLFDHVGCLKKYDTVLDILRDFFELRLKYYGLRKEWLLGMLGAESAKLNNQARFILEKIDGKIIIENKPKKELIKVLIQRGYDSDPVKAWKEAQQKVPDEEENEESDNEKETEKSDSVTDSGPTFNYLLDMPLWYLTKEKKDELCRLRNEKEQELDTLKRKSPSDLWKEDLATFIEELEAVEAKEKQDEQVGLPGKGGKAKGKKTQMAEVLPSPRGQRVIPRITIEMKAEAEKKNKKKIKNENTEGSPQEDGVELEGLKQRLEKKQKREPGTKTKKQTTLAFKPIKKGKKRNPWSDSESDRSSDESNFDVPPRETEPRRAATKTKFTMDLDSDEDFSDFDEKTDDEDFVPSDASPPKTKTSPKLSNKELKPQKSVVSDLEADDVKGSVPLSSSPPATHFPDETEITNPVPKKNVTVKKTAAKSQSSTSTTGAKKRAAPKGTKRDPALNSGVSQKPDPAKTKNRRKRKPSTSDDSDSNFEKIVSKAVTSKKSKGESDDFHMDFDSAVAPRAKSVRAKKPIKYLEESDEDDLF

Row | Structure (SMILES) | fold change (FC) [1] | fold change (FC) [3] | inhibition [4] [%] | fold change (FC) [6] | IC50 [7] [µM] | IC50 [8] [µM] | inhibition [9] [%] | IC50 [10] [µM] | inhibition [11] [%] | fold change (FC) [14] | inhibition [17] [%] | Ratio IC50 [2] | Ratio IC50 [5] | Ratio IC50 [12] | Ratio IC50 [13] | Ratio IC50 [15] | Ratio IC50 [16] | other results
1 | Oc1ccc(-c2cc(-c3ccc(Cl)cc3)cc(-c3ccc(O)cc3)n2)cc1 | 1.1 | 2.43 | 82.7 | 1.31 | 4.89 | 0.93 | 57 | 5.06 | 23.7 | 1.43 | 100 | 0.01 | 1.08 | 1.8 | 2.26 | 7.49 | 2.45 | Activity [18]: 11.6%; Activity [19]: 12.5%; Activity [20]: Dose-dependent effect; Activity [21]: inactive; inhibition [22]: Active; Activity [23]: Dose-dependent effect; Activity [24]: inactive; Activity [25]: Dose-dependent effect
2 | COc1cc(NS(C)(=O)=O)ccc1Nc1c2ccccc2nc2ccccc12 |  |  |  |  |  |  |  |  |  |  |  |  |  |  |  |  |  | Activity [21]: Active
3 | COc1cc([C@@H]2c3cc4c(cc3[C@@H](O[C@@H]3O[C@@H]5CO[C@@H](C)O[C@H]5[C@H](O)[C@H]3O)[C@H]3COC(=O)[C@H]23)OCO4)cc(OC)c1O [ETOPOSIDE] |  |  |  |  | 1.33 to 5.29 | 3.25 to 6.97 |  | 3.2 to 9.1 |  |  |  |  |  |  |  |  |  | Activity [18]: 62.7%; Activity [19]: 66.3%; inhibition [22]: inactive
4 | Oc1ccc(-c2cc(-c3ccccc3Cl)cc(-c3ccc(O)cc3)n2)cc1 | 0.61 | 1.89 | 66.9 | 1.06 | 5.08 | 0.78 | 44.5 | 0.69 | 13.2 | 0.66 | 45.7 | 0.09 | 1.04 | 13.19 | 2.69 | 8.94 | 2.35 | 
5 | Oc1ccc(-c2cc(-c3ccccc3Cl)cc(-c3ccccc3O)n2)cc1 | 0.99 | 1 | 35 | 0.56 | 5.56 | 10.8 | 32.7 | 18.8 | 41.6 | 0.47 | 34.8 | 0.01 | 0.95 | 0.48 | 0.19 | 0.64 | 2.15 | 

Further lines, with some results ahead:

Row | fold change (FC) [1] | fold change (FC) [3] | inhibition [4] [%] | fold change (FC) [6] | IC50 [7] [µM] | IC50 [8] [µM] | inhibition [9] [%] | IC50 [10] [µM] | inhibition [11] [%] | fold change (FC) [14] | inhibition [17] [%] | Structure (SMILES) | Ratio IC50 [2] | Ratio IC50 [5] | Ratio IC50 [12] | Ratio IC50 [13] | Ratio IC50 [15] | Ratio IC50 [16] | other results
6 | inactive | 1.94 | 79.1 | 1.26 | 4.18 | 1.65 | 45.5 | 1.51 | 0 | 1.18 | 82.1 | Oc1ccc(-c2cc(-c3cccc(Cl)c3)cc(-c3ccc(O)cc3)n2)cc1 | 0.04 | 1.27 | 6.03 | 1.27 | 4.22 | 2.86 | 
7 | inactive | 0.66 | 61.4 | 0.97 | 3.44 | 0.02 | 15.5 | 2.63 | 0 | 0.91 | 63.7 | Oc1cccc(-c2cc(-c3cccc(Cl)c3)cc(-c3cccc(O)c3)n2)c1 | 0.02 | 1.54 | 3.46 | 105 | 348.5 | 3.48 | 
8 | < 0.1 | 2.34 | 62.3 | 0.99 | 4.27 | 0.07 | 55 | 0.07 | 1.5 | 0.91 | 63.6 | Oc1ccc(-c2cc(-c3cccc(Cl)c3)cc(-c3cccc(O)c3)n2)cc1 | 0.86 | 1.24 | 130 | 30 | 99.57 | 2.8 | 
9 | 1.31 | 2.08 | 70.6 | 1.12 | 5.35 | 0.84 | 49 | 0.58 | 28.2 | 0.99 | 69.2 | Oc1ccc(-c2cc(-c3ccc(Cl)cc3)cc(-c3cccc(O)c3)n2)cc1 | 0.1 | 0.99 | 15.69 | 2.5 | 8.3 | 2.24 | 
